For orientation: pKa means the pH at which an ionisable group is half protonated. Low values mean a group that gives up its proton readily, high ones a group that holds its proton tightly.

15 molecules from ChEMBL document CHEMBL2321842, “Rapid Determination of Ionization Constants (pK a) by UV Spectroscopy Using 96-Well Microtiter Plates” (ACS Med Chem Lett, 2013) can be followed below.

The series is described as follows: Dissociation constant, pKa of the compound at pH 3 to 12 by UV spectroscopy. Type of series: physicochemical. An outline of the steps: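 UV-spectrophotometric titration in microplate wells. 10 mM DMSO stock diluted into buffers to 0.2 mM final (0.1 mM if spectra saturated), 2% v/v DMSO. Buffers: acetate, phosphate, borax, glycine/NaOH, pH 3–12.6, ionic strength 0.1 M (KCl), 30 °C. Spectra read at 2 nm resolution. Total absorbance difference at two analytical wavelengths fitted against pH by nonlinear regression. Mean of ≥3 independent runs ± SD.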

Each structure is given as a SMILES string.

The molecule `CCON1CCN/C1=N/c1ccc(CCc2ccc(/N=C3\NCCN3OCC)cc2)cc1` displayed a pKa of 8.01. With `Clc1cccc(Cl)c1N=C1NCCN1` [CLONIDINE] the figure was 8.14; with `CON1CCN/C1=N/c1ccc(CCc2ccc(/N=C3\NCCN3OC)cc2)cc1`, 8.01. With `CON1CCN/C1=N/c1ccc(C(=O)Nc2ccc(/N=C3\NCCN3OC)cc2)cc1` the figure was 7.27; with `N=C(N)Oc1ccc(Oc2ccc(OC(=N)N)cc2)cc1`, 10.7; with `ON1CCN/C1=N/c1ccc(CCc2ccc(/N=C3\NCCN3O)cc2)cc1`, 7.97.

`c1cc(NC2=NCCN2)ccc1CCc1ccc(NC2=NCCN2)cc1`: the pKa worked out at 10.7. With `CON1CCN/C1=N\c1ccc(NC(=O)Nc2ccc(/N=C3\NCCN3OC)cc2)cc1` the figure was 7.95; with `O=C(Nc1ccc(NC2=NCCN2)cc1)Nc1ccc(NC2=NCCN2)cc1`, 10.3; with `O=[N+]([O-])c1ccc(O)cc1` [P-NITROPHENOL], 6.87. With `CCON1CCN/C1=N/c1ccc(C(=O)Nc2ccc(/N=C3\NCCN3OCC)cc2)cc1` the figure was 7.34. The same measure for `Cc1nc2ccccc2[nH]1`: 6.22; for `O=[N+]([O-])c1c[nH]cn1`: 9.2.

On to `O=C(Nc1ccc(/N=C2\NCCN2O)cc1)c1ccc(/N=C2/NCCN2O)cc1`, for which the pKa was 7.43.

With `CCON1CCN/C1=N\c1ccc(NC(=O)Nc2ccc(/N=C3\NCCN3OCC)cc2)cc1`, the pKa stood at 8.27.
